From ChEMBL document CHEMBL1124624, “Synthesis and biological evaluation of 4,6-diethyl-1,3,4,5-tetrahydropyrano[4,3-b]indole-4-acetic acid, an isomer of etodolac” (J Med Chem, 1989)
Each block holds one molecule with its values, some of them ahead of it.

Tests used:
[1] = In vitro inhibition of prostaglandin E2 production in cultured chondrocytes; assay type: functional, cell-based
Summary of the method: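 Cultured chondrocytes were exposed to compound at neutral pH over a short incubation period. Prostaglandin E2 production was measured, and inhibitory potency is given as an IC50.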

Rattus norvegicus = assay: Antiinflammatory activity of the perorally administered compound assessed in adjuvant arthritis assay in rat; assay type: functional; conditions: po
Summary of the method: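 Rats given test compound by mouth in the curative (established-disease) adjuvant arthritis/edema model. Inhibition of paw edema was scored, and potency is given as an ED50 in mg/kg.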

Structure (SMILES): CCC1(CC(=O)O)SCCc2c1[nH]c1ccccc21 (configuration not stated)
IC50 [1]: 300 nM | ED50 (Rattus norvegicus): > 25 mg/kg

Structure (SMILES): CCc1cccc2c3c([nH]c12)C(CC)(CC(=O)O)CCCC3 (configuration not stated)
ED50 (Rattus norvegicus): > 50 mg/kg

Structure (SMILES): CCc1cccc2c3c([nH]c12)C(CC)(CC(=O)O)CCC3 (configuration not stated)
IC50 [1]: 20 nM | ED50 (Rattus norvegicus): 1.9 mg/kg

Structure (SMILES): CCc1cccc2c3c([nH]c12)C(CC)(CC(=O)O)COC3 (configuration not stated)
IC50 [1]: 50 nM | ED50 (Rattus norvegicus): 3 mg/kg

Structure (SMILES): CCc1cccc2c3c([nH]c12)C(CC)(CC(=O)O)CC3 (configuration not stated)
ED50 (Rattus norvegicus): 6.2 mg/kg

Now from value to molecule, other results behind:

IC50 [1]: 100 nM
Structure (SMILES): CCC1(CC(=O)O)OCCc2c1[nH]c1ccccc21 (configuration not stated)
ED50 (Rattus norvegicus): 6.8 mg/kg

IC50 [1]: 23 nM
Structure (SMILES): CCc1cccc2c3c([nH]c12)C(CC)(CC(=O)O)OCC3 (configuration not stated) [ETODOLAC]
ED50 (Rattus norvegicus): 0.7 mg/kg
